Test results reported in ChEMBL document CHEMBL1136789, “Synthesis and biological evaluation of new 2-(4,5-dihydro-1H-imidazol-2-yl)-3,4-dihydro-2H-1,4-benzoxazine derivatives” (J Med Chem, 2003).

Assays:
[1] = molecular target: T1, Alpha-1A adrenergic receptor (Bos taurus, UniProt P18130); experiment: In Vitro Alpha-1 adrenergic receptor binding affinity on calf frontal cortex membrane preparation; assay type: tissue-based
T1 sequence (P18130 whole entry): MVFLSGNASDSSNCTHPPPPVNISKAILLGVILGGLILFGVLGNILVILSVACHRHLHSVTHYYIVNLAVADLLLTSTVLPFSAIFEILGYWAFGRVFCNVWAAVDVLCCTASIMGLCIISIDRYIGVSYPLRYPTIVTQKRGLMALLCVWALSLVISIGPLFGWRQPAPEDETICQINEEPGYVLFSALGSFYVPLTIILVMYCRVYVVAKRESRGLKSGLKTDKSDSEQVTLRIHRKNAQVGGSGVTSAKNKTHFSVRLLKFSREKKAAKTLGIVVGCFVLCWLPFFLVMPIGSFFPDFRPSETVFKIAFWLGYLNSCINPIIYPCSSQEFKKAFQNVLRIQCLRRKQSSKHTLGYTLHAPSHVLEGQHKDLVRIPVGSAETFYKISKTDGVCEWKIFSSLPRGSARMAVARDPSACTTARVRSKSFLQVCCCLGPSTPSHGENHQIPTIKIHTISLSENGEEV
In short: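 Calf frontal cortex membranes (0.5 mg protein/mL) incubated 40 min at 25 °C with 0.5 nM [3H]prazosin in 50 mM phosphate buffer with 10 mM MgCl2. Competitors at 10^-9 to 10^-4 M. Nonspecific binding set with 10 µM phentolamine. Stopped by rapid vacuum filtration through glass fibre filters, then washed three times with ice-cold buffer. Ki reported.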

[2] = In vitro alpha-2 adrenergic receptor binding affinity was determined on calf frontal cortex membrane preparation; assay type: tissue-based, Bos taurus
Rattus norvegicus [3] = experiment: Effect after 25 mg/kg, po, on heart rate in conscious spontaneously hypertensive rats; assay type: functional
In short: (§1)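 Studied conscious 24 h after surgery. Dosed by oral gavage after ≥40 min stabilisation, n=6/group. Vehicle 0.5% carboxymethylcellulose, 5 mL/kg. MAP and HR recorded over 24 h. Output is the maximal change from baseline (mmHg, bpm, %). Repeated-measures ANOVA with Dunnett's tests.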

Rattus norvegicus [4] = experiment: Effect at (25 mg/kg, ip) on heart rate in anesthetized spontaneously hypertensive rats; assay type: functional
In short: (§2)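 Adult male SHR anaesthetised with sodium pentobarbital 50 mg/kg ip, left carotid catheter filled with heparinised saline. BP and HR (HR from pulse pressure) stabilised ≥40 min before a single ip dose, n=6/group. Vehicle 0.5% carboxymethylcellulose in water, 2.5 mL/kg. Recorded over 90 min. Output is the maximal change in MAP (mmHg) and HR (bpm) from pre-dose baseline, also as %. Repeated-measures ANOVA with Dunnett's tests.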

Rattus norvegicus [5] = experiment: Effect after 25 mg/kg, po, on mean arterial blood pressure in conscious spontaneously hypertensive rats; assay type: functional; in short: as §1
Rattus norvegicus [6] = experiment: Effect (25 mg/kg ip) on heart rate in anesthetized spontaneously hypertensive rats; assay type: functional; in short: as §2
Rattus norvegicus [7] = experiment: Effect (25 mg/kg ip) on mean arterial blood pressure in anesthetized spontaneously hypertensive rats; assay type: functional; in short: as §2

Q: Which results are given for `CN1CC(C2=NCCN2)Oc2ccccc21` (stereo not given)?
A: Ki [1]: 1100 nM; Ki [2]: 74 nM; Max delta HR (Rattus norvegicus [3]): -97 beats min-1; Variation (Rattus norvegicus [3]): -26%; Max delta HR (Rattus norvegicus [4]): -148 beats min-1; Max delta MAP (Rattus norvegicus [5]): -65 mmHg; Variation (Rattus norvegicus [5]): -36%; Variation (Rattus norvegicus [6]): -44%; Max delta MAP (Rattus norvegicus [7]): -36 mmHg; Variation (Rattus norvegicus [7]): -21%
